Experimental data published in ChEMBL document CHEMBL4024754, “Development of Potent, Protease-Resistant Agonists of the Parathyroid Hormone Receptor with Broad β Residue Distribution” (J Med Chem, 2017).
Active and inactive are the calls of the source. No cut-off for these calls is given here. Peptide text beside a SMILES is read from it. * marks the point of attachment. ACPC(1S,2S) = N[C@H]1CCC[C@@H]1C(=O)*

What was measured:
Type in all cases: functional, cell-based
[1] = molecular target: T1, Parathyroid hormone/parathyroid hormone-related peptide receptor (Homo sapiens, UniProt Q03431); assay: Agonist activity at human PTH1 receptor expressed in human GP2.3 cells assessed as induction of cAMP after 12 to 20 mins by luciferase reporter gene assay
T1 sequence (Q03431 whole entry): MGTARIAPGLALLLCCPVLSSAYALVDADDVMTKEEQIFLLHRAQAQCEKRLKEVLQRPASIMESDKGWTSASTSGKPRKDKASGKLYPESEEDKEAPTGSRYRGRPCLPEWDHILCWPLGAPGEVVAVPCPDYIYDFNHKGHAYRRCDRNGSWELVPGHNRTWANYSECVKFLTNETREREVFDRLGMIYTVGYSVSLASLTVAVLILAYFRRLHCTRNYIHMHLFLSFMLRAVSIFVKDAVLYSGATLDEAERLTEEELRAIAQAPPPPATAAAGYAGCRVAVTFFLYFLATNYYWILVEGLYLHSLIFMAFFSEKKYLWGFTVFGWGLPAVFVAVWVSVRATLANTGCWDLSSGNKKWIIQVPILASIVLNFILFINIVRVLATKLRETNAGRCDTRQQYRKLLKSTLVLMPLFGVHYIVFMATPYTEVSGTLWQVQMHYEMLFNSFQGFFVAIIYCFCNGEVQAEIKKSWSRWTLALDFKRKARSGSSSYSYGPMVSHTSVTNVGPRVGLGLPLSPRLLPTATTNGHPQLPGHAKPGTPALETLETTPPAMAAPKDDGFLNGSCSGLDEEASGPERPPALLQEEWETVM

[2] = molecular target: T2, Parathyroid hormone/parathyroid hormone-related peptide receptor (Homo sapiens) (UniProt Q03431); assay: Agonist activity at human PTH1 receptor expressed in human GP2.3 cells assessed as induction of cAMP after 12 to 20 mins by luciferase reporter gene assay relative to PTH(1 to 34 residues)-NH2
T2 sequence (whole entry): T1 sequence (Q03431 whole entry)

[3] = molecular target: T2, Parathyroid hormone/parathyroid hormone-related peptide receptor (Homo sapiens); assay: Agonist activity at extracellular domain truncate human PTH1 receptor expressed in GD5 cells assessed as induction of cAMP after 12 to 20 mins by luciferase reporter gene assay
In short: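 HEK293-derived lines stably expressing Glosensor cAMP reporter plus full-length human PTHR1 (GP2.3) or ECD-truncated PTHR1 (GD5). Confluent monolayers preincubated at room temperature in CO2-independent medium with 0.5 mM D-luciferin until baseline stable (30 min), then varied agonist concentrations added. Maximal luminescence (12−20 min) used for sigmoidal variable-slope fits.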

EC50 ([1]; read-out: EC50)	fold change (FC) [2]	Activity [3]	EC50 [1]	Structure (SMILES)
340 pM	3.7	Active	–	CC[C@H](C)[C@H](NC(=O)[C@H](CCC(=O)O)NC(=O)[C@H](CO)NC(=O)[C@@H](NC(=O)[C@@H](N)CO)C(C)C)C(=O)N[C@H]1CCC[C@@H]1C(=O)N[C@@H](CC(C)C)C(=O)N[C@@H](CCSC)C(=O)N[C@@H](Cc1cnc[nH]1)C(=O)N[C@@H](CC(N)=O)C(=O)N[C@@H](CC(C)C)C(=O)NCC(=O)N[C@@H](CCCCN)C(=O)N[C@@H](Cc1cnc[nH]1)C(=O)N[C@@H](CC(C)C)C(=O)N[C@@H](CC(N)=O)C(=O)N[C@@H](CO)C(=O)N[C@@H](CCSC)C(=O)N[C@@H](CCC(=O)O)C(=O)N[C@@H](CCCNC(=N)N)C(=O)N[C@H](C(=O)N[C@@H](CCC(=O)O)C(=O)N[C@@H](Cc1c[nH]c2ccccc12)C(=O)N[C@@H](CC(C)C)C(=O)N[C@@H](CCCNC(=N)N)C(=O)N[C@@H](CCCCN)C(=O)N[C@@H](CCCCN)C(=O)N[C@@H](CC(C)C)C(=O)N[C@@H](CCC(N)=O)C(=O)N[C@@H](CC(=O)O)C(=O)N[C@H](C(=O)N[C@@H](Cc1cnc[nH]1)C(=O)N[C@@H](CC(N)=O)C(=O)N[C@@H](Cc1ccccc1)C(N)=O)C(C)C)C(C)C
170 pM	1.9	Active	–	CSCC[C@H](NC(=O)[C@H](CO)NC(=O)[C@H](CC(N)=O)NC(=O)[C@H](CC(C)C)NC(=O)[C@H](Cc1cnc[nH]1)NC(=O)[C@H](CCCCN)NC(=O)CNC(=O)[C@H](CC(C)C)NC(=O)[C@H](CC(N)=O)NC(=O)[C@H](Cc1cnc[nH]1)NC(=O)[C@H](CCSC)NC(=O)[C@H](CC(C)C)NC(=O)[C@H](CCC(N)=O)NC(=O)[C@H]1CCC[C@@H]1NC(=O)[C@H](CCC(=O)O)NC(=O)[C@H](CO)NC(=O)[C@@H](NC(=O)[C@@H](N)CO)C(C)C)C(=O)N[C@@H](CCC(=O)O)C(=O)N[C@@H](CCCNC(=N)N)C(=O)N[C@H](C(=O)N[C@@H](CCC(=O)O)C(=O)N[C@@H](Cc1c[nH]c2ccccc12)C(=O)N[C@@H](CC(C)C)C(=O)N[C@@H](CCCNC(=N)N)C(=O)N[C@@H](CCCCN)C(=O)N[C@@H](CCCCN)C(=O)N[C@@H](CC(C)C)C(=O)N[C@@H](CCC(N)=O)C(=O)N[C@@H](CC(=O)O)C(=O)N[C@H](C(=O)N[C@@H](Cc1cnc[nH]1)C(=O)N[C@@H](CC(N)=O)C(=O)N[C@@H](Cc1ccccc1)C(N)=O)C(C)C)C(C)C
9740 pM	107	Active	–	CC[C@H](C)[C@H](NC(=O)[C@H](CCC(=O)O)NC(=O)[C@H](CO)NC(=O)[C@@H](NC(=O)[C@@H](N)CO)C(C)C)C(=O)N[C@@H](CCC(N)=O)C(=O)N[C@@H](CC(C)C)C(=O)N[C@H]1CCC[C@@H]1C(=O)N[C@@H](Cc1cnc[nH]1)C(=O)N[C@@H](CC(N)=O)C(=O)N[C@@H](CC(C)C)C(=O)NCC(=O)N[C@@H](CCCCN)C(=O)N[C@@H](Cc1cnc[nH]1)C(=O)N[C@@H](CC(C)C)C(=O)N[C@@H](CC(N)=O)C(=O)N[C@@H](CO)C(=O)N[C@@H](CCSC)C(=O)N[C@@H](CCC(=O)O)C(=O)N[C@@H](CCCNC(=N)N)C(=O)N[C@H](C(=O)N[C@@H](CCC(=O)O)C(=O)N[C@@H](Cc1c[nH]c2ccccc12)C(=O)N[C@@H](CC(C)C)C(=O)N[C@@H](CCCNC(=N)N)C(=O)N[C@@H](CCCCN)C(=O)N[C@@H](CCCCN)C(=O)N[C@@H](CC(C)C)C(=O)N[C@@H](CCC(N)=O)C(=O)N[C@@H](CC(=O)O)C(=O)N[C@H](C(=O)N[C@@H](Cc1cnc[nH]1)C(=O)N[C@@H](CC(N)=O)C(=O)N[C@@H](Cc1ccccc1)C(N)=O)C(C)C)C(C)C
–	–	Active	Not Active	CC[C@H](C)[C@H](NC(=O)[C@H](CCC(=O)O)NC(=O)[C@H](CO)NC(=O)[C@@H](NC(=O)[C@@H](N)CO)C(C)C)C(=O)N[C@@H](CCC(N)=O)C(=O)N[C@@H](CC(C)C)C(=O)N[C@@H](CCSC)C(=O)N[C@H]1CNC[C@@H]1C(=O)N[C@@H](CC(N)=O)C(=O)N[C@@H](CC(C)C)C(=O)NCC(=O)N[C@@H](CCCCN)C(=O)N[C@@H](Cc1cnc[nH]1)C(=O)N[C@@H](CC(C)C)C(=O)N[C@@H](CC(N)=O)C(=O)N[C@@H](CO)C(=O)N[C@@H](CCSC)C(=O)N[C@@H](CCC(=O)O)C(=O)N[C@@H](CCCNC(=N)N)C(=O)N[C@H](C(=O)N[C@@H](CCC(=O)O)C(=O)N[C@@H](Cc1c[nH]c2ccccc12)C(=O)N[C@@H](CC(C)C)C(=O)N[C@@H](CCCNC(=N)N)C(=O)N[C@@H](CCCCN)C(=O)N[C@@H](CCCCN)C(=O)N[C@@H](CC(C)C)C(=O)N[C@@H](CCC(N)=O)C(=O)N[C@@H](CC(=O)O)C(=O)N[C@H](C(=O)N[C@@H](Cc1cnc[nH]1)C(=O)N[C@@H](CC(N)=O)C(=O)N[C@@H](Cc1ccccc1)C(N)=O)C(C)C)C(C)C

Continued, compound first:

Structure (SMILES)	EC50 ([1]; read-out: EC50)	fold change (FC) [2]	Activity [3]	EC50 [1]
CC[C@H](C)[C@H](NC(=O)[C@H](CCC(=O)O)NC(=O)[C@H](CO)NC(=O)[C@@H](NC(=O)[C@@H](N)CO)C(C)C)C(=O)N[C@@H](CCC(N)=O)C(=O)N[C@H]1CCC[C@@H]1C(=O)N[C@@H](CCSC)C(=O)N[C@@H](Cc1cnc[nH]1)C(=O)N[C@@H](CC(N)=O)C(=O)N[C@@H](CC(C)C)C(=O)NCC(=O)N[C@@H](CCCCN)C(=O)N[C@@H](Cc1cnc[nH]1)C(=O)N[C@@H](CC(C)C)C(=O)N[C@@H](CC(N)=O)C(=O)N[C@@H](CO)C(=O)N[C@@H](CCSC)C(=O)N[C@@H](CCC(=O)O)C(=O)N[C@@H](CCCNC(=N)N)C(=O)N[C@H](C(=O)N[C@@H](CCC(=O)O)C(=O)N[C@@H](Cc1c[nH]c2ccccc12)C(=O)N[C@@H](CC(C)C)C(=O)N[C@@H](CCCNC(=N)N)C(=O)N[C@@H](CCCCN)C(=O)N[C@@H](CCCCN)C(=O)N[C@@H](CC(C)C)C(=O)N[C@@H](CCC(N)=O)C(=O)N[C@@H](CC(=O)O)C(=O)N[C@H](C(=O)N[C@@H](Cc1cnc[nH]1)C(=O)N[C@@H](CC(N)=O)C(=O)N[C@@H](Cc1ccccc1)C(N)=O)C(C)C)C(C)C	120 pM	1.3	Active	–
CC[C@H](C)[C@H](NC(=O)[C@H](CCC(=O)O)NC(=O)[C@H](CO)NC(=O)[C@@H](NC(=O)[C@H]1CCC[C@@H]1N)C(C)C)C(=O)N[C@@H](CCC(N)=O)C(=O)N[C@@H](CC(C)C)C(=O)N[C@@H](CCSC)C(=O)N[C@@H](Cc1cnc[nH]1)C(=O)N[C@@H](CC(N)=O)C(=O)N[C@@H](CC(C)C)C(=O)NCC(=O)N[C@@H](CCCCN)C(=O)N[C@@H](Cc1cnc[nH]1)C(=O)N[C@@H](CC(C)C)C(=O)N[C@@H](CC(N)=O)C(=O)N[C@@H](CO)C(=O)N[C@@H](CCSC)C(=O)N[C@@H](CCC(=O)O)C(=O)N[C@@H](CCCNC(=N)N)C(=O)N[C@H](C(=O)N[C@@H](CCC(=O)O)C(=O)N[C@@H](Cc1c[nH]c2ccccc12)C(=O)N[C@@H](CC(C)C)C(=O)N[C@@H](CCCNC(=N)N)C(=O)N[C@@H](CCCCN)C(=O)N[C@@H](CCCCN)C(=O)N[C@@H](CC(C)C)C(=O)N[C@@H](CCC(N)=O)C(=O)N[C@@H](CC(=O)O)C(=O)N[C@H](C(=O)N[C@@H](Cc1cnc[nH]1)C(=O)N[C@@H](CC(N)=O)C(=O)N[C@@H](Cc1ccccc1)C(N)=O)C(C)C)C(C)C ({ACPC(1S,2S)}-VSEIQLMHNLGKHLNSMERVEWLRKKLQDVHNF-NH2)	150 pM	1.6	Active	–
CC[C@H](C)[C@H](NC(=O)[C@H](CCC(=O)O)NC(=O)[C@H](CO)NC(=O)[C@H]1CCC[C@@H]1NC(=O)[C@@H](N)CO)C(=O)N[C@@H](CCC(N)=O)C(=O)N[C@@H](CC(C)C)C(=O)N[C@@H](CCSC)C(=O)N[C@@H](Cc1cnc[nH]1)C(=O)N[C@@H](CC(N)=O)C(=O)N[C@@H](CC(C)C)C(=O)NCC(=O)N[C@@H](CCCCN)C(=O)N[C@@H](Cc1cnc[nH]1)C(=O)N[C@@H](CC(C)C)C(=O)N[C@@H](CC(N)=O)C(=O)N[C@@H](CO)C(=O)N[C@@H](CCSC)C(=O)N[C@@H](CCC(=O)O)C(=O)N[C@@H](CCCNC(=N)N)C(=O)N[C@H](C(=O)N[C@@H](CCC(=O)O)C(=O)N[C@@H](Cc1c[nH]c2ccccc12)C(=O)N[C@@H](CC(C)C)C(=O)N[C@@H](CCCNC(=N)N)C(=O)N[C@@H](CCCCN)C(=O)N[C@@H](CCCCN)C(=O)N[C@@H](CC(C)C)C(=O)N[C@@H](CCC(N)=O)C(=O)N[C@@H](CC(=O)O)C(=O)N[C@H](C(=O)N[C@@H](Cc1cnc[nH]1)C(=O)N[C@@H](CC(N)=O)C(=O)N[C@@H](Cc1ccccc1)C(N)=O)C(C)C)C(C)C	270 pM	3	Active	–
